{"source": "ChEMBL document CHEMBL1124958", "about": "(J Med Chem, 1990)", "key": {"[1]": {"target": "T1, 5-hydroxytryptamine receptor 1A (Mus musculus) (UniProt Q64264)", "T1 sequence (whole entry)": "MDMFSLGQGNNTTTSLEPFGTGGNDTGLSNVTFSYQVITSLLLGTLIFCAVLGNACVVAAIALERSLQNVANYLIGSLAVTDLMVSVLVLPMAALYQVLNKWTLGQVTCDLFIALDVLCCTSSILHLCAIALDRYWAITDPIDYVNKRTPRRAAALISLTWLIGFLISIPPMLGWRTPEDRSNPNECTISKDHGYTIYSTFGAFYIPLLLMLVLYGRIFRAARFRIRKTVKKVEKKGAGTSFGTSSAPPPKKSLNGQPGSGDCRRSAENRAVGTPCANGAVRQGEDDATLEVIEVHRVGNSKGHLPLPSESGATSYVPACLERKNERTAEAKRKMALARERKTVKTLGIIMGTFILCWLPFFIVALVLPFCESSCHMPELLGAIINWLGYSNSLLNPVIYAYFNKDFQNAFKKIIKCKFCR", "assay": "Hill number was determined for inhibition of [3H]8-OH-DPAT binding to 5-hydroxytryptamine 1A receptor in mouse hippocampus", "type": "tissue-based"}, "[2]": {"target": "T2, 5-hydroxytryptamine receptor 1A (Mus musculus, UniProt Q64264)", "T2 sequence (Q64264 whole entry)": "T1 sequence (whole entry)", "assay": "Inhibitory activity towards 5-hydroxytryptamine 1A receptor by the displacement of [3H]8-OH-DPAT in mouse hippocampus", "type": "tissue-based"}, "[3]": {"target": "Serotonin 2 (5-HT2) receptor (Mus musculus) (UniProt Q02152+P34968+P35363)", "sequence (P34968 whole entry, looked up)": "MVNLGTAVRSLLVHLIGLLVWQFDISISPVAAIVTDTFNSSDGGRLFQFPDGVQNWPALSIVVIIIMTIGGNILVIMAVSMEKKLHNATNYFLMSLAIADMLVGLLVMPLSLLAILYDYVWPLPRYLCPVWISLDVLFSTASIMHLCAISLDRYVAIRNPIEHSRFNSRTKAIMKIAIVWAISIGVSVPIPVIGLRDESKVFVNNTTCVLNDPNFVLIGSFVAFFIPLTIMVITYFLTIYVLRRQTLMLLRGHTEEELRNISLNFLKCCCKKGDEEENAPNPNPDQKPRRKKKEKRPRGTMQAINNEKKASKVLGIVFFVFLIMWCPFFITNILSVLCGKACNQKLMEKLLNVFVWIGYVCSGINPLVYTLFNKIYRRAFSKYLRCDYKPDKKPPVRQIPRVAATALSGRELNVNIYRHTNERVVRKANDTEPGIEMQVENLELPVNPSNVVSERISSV", "sequence (P35363 whole entry, looked up)": "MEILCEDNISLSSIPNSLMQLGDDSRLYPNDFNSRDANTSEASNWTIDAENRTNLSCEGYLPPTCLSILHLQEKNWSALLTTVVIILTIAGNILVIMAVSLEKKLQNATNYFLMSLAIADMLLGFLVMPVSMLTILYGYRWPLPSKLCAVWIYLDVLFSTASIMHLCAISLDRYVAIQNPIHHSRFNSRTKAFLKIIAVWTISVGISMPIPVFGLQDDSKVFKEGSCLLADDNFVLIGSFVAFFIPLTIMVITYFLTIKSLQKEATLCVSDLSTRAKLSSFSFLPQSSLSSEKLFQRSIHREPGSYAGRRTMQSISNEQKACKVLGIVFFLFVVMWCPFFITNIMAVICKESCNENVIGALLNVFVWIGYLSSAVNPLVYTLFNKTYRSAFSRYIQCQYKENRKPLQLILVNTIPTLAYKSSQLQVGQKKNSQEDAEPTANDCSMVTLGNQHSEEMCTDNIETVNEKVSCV", "sequence (Q02152 whole entry, looked up)": "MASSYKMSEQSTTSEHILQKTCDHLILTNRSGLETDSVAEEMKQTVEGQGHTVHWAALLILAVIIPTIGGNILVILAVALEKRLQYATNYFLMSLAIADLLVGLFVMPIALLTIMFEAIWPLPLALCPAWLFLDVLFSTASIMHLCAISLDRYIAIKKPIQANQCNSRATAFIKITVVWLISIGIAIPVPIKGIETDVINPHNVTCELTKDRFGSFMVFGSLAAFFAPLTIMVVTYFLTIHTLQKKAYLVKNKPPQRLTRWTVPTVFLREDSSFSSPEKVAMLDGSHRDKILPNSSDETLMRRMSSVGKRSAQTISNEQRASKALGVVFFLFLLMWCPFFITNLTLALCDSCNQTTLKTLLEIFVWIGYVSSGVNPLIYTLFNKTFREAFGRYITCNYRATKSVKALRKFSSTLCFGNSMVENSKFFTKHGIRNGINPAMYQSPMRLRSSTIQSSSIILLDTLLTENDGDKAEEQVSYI", "assay": "Hill number was determined for inhibition of [3H]ketanserin binding to 5-hydroxytryptamine 2 receptor in mouse cerebral cortex", "type": "tissue-based", "method_in_brief": "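Hill numbers taken from seven-point inhibition curves of 0.15 nM [3H]ketanserin binding to washed mouse cortical membranes in 50 mM Tris-HCl pH 7.4, incubated 15 min at 37 °C. Nonspecific binding set with 1 μM methysergide; bound radioligand collected by filtration and counted.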"}, "[4]": {"target": "T3, Serotonin 2 (5-HT2) receptor (Mus musculus, UniProt Q02152+P34968+P35363)", "assay": "Binding affinity towards 5-hydroxytryptamine 2 receptor by the displacement of [3H]-ketanserin in mouse cerebral cortex", "type": "tissue-based", "method_in_brief": "(§1)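 BALB/cBy mouse cerebral cortex, homogenized in 0.25 M sucrose; 1000g supernatant pelleted at 35000g and washed in 50 mM Tris-HCl pH 7.4. Nonspecific binding defined with 1 μM methysergide. Filtration on GF/B, scintillation counting. IC50 from computer fit of seven-point curves, averaged over 2–5 determinations.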"}, "[5]": {"target": "T2, 5-hydroxytryptamine receptor 1A", "assay": "Binding affinity towards 5-hydroxytryptamine 1A receptor by the displacement of [3H]8-OH-DPAT in mouse hippocampus", "type": "tissue-based", "method_in_brief": "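Membranes incubated in triplicate with 1.2 nM [3H]8-OH-DPAT plus varying analogue concentrations, 30 min at 23 °C, 0.5 mL final volume. Filtered on PEI-pretreated GF/B; scintillation counting. IC50 derived from seven-point inhibition curves.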"}, "[6]": {"target": "T3, Serotonin 2 (5-HT2) receptor", "assay": "Inhibitory activity towards 5-hydroxytryptamine 2 receptor by the displacement of [3H]ketanserin in mouse cerebral cortex", "type": "tissue-based", "method_in_brief": "as §1"}, "[7]": {"target": "T1, 5-hydroxytryptamine receptor 1A (Mus musculus)", "settings": "Hippocampus"}, "[8]": {"organism": "Mus musculus", "assay": "Hill number was determined for inhibition of [3H]8-OH-DPAT binding in mouse hippocampus", "type": "functional", "method_in_brief": "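Triplicate incubations ran 30 min at 23 °C with 1.2 nM [3H]8-OH-DPAT over varying analogue concentrations, followed by filtration on polyethylenimine-treated GF/B filters and scintillation counting. Inhibition curves had seven points.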"}, "[9]": {"organism": "Mus musculus", "assay": "Hill number was determined for inhibition of [3H]ketanserin binding in mouse cerebral cortex", "type": "tissue-based", "method_in_brief": "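Cerebral cortex from adult BALB/cBy mice was homogenised in ice-cold 0.25 M sucrose pH 7.4. The 1000g supernatant was washed at 35000g in 50 mM Tris-HCl pH 7.4. Triplicate incubations ran 15 min at 37 °C with 0.15 nM [3H]ketanserin and varying analogue concentrations, final 2 mL. Nonspecific binding was set with 1 μM methysergide, and bound ligand was filtered on GF/B and counted by scintillation. Inhibition curves had seven points.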"}}}
{"molecule": "O=C1CC2CCC1C(N1CCCCC1)C2c1ccccc1", "note": "(stereo not drawn)", "values": [{"measurement": "Hill coefficient", "setting": "[1]", "result": 0.89}, {"measurement": "IC50", "setting": "[2]", "result": 358, "unit": "µM"}, {"measurement": "Hill coefficient", "setting": "[3]", "result": 1.2}, {"measurement": "Ki", "setting": "[4]", "result": 132, "unit": "µM"}, {"measurement": "Ki", "setting": "[5]", "result": 274, "unit": "µM"}, {"measurement": "IC50", "setting": "[6]", "result": 181, "unit": "µM"}]}
{"molecule": "O=C1CC2CCC1C(N1CCCC1)C2c1c[nH]c2ccccc12", "note": "(stereo in doubt; 9a) [listing 1 of 2 here]", "values": [{"measurement": "IC50", "setting": "[2]", "result": 46, "unit": "µM"}, {"measurement": "Ki", "setting": "[4]", "result": 23, "unit": "µM"}, {"measurement": "Ki", "setting": "[5]", "result": 32, "unit": "µM"}, {"measurement": "IC50", "setting": "[6]", "result": 32, "unit": "µM"}]}
{"molecule": "O=C1CC2CCC1C(N1CCCC1)C2c1c[nH]c2ccccc12", "note": "(stereo in doubt; 9a) [listing 2 of 2 here]", "values": [{"measurement": "Hill coefficient", "setting": "[7]", "result": 0.95}, {"measurement": "Hill coefficient", "setting": "[3]", "result": 0.9}]}
{"molecule": "O=C1CC2CCC1C(N1CCCC1)C2c1c[nH]c2ccccc12", "note": "(stereo in doubt; 9b) [listing 1 of 2 here]", "values": [{"measurement": "IC50", "setting": "[2]", "result": 53, "unit": "µM"}, {"measurement": "Ki", "setting": "[4]", "result": 70, "unit": "µM"}, {"measurement": "IC50", "setting": "[6]", "result": 96, "unit": "µM"}]}
{"molecule": "O=C1CC2CCC1C(N1CCCC1)C2c1c[nH]c2ccccc12", "note": "(stereo in doubt; 9b) [listing 2 of 2 here]", "values": [{"measurement": "Hill coefficient", "setting": "[1]", "result": 0.47}, {"measurement": "Hill coefficient", "setting": "[3]", "result": 1}]}
{"molecule": "O=C1CC2CCC1C(N1CCCCC1)C2c1c[nH]c2ccccc12", "note": "(stereo in doubt; 10a) [listing 1 of 2 here]", "values": [{"measurement": "IC50", "setting": "[2]", "result": 86, "unit": "µM"}, {"measurement": "Ki", "setting": "[4]", "result": 4, "unit": "µM"}, {"measurement": "Ki", "setting": "[5]", "result": 61, "unit": "µM"}, {"measurement": "IC50", "setting": "[6]", "result": 5, "unit": "µM"}]}
{"molecule": "O=C1CC2CCC1C(N1CCCCC1)C2c1c[nH]c2ccccc12", "note": "(stereo in doubt; 10a) [listing 2 of 2 here]", "values": [{"measurement": "Hill coefficient", "setting": "[1]", "result": 1.2}, {"measurement": "Hill coefficient", "setting": "[3]", "result": 1}]}
{"molecule": "O=C1CC2CCC1C(N1CCCCC1)C2c1c[nH]c2ccccc12", "note": "(stereo in doubt; 10b) [listing 1 of 2 here]", "values": [{"measurement": "IC50", "setting": "[2]", "result": 160, "unit": "µM"}, {"measurement": "Ki", "setting": "[4]", "result": 61, "unit": "µM"}, {"measurement": "Ki", "setting": "[5]", "result": 115, "unit": "µM"}, {"measurement": "IC50", "setting": "[6]", "result": 84, "unit": "µM"}]}
{"molecule": "O=C1CC2CCC1C(N1CCCCC1)C2c1c[nH]c2ccccc12", "note": "(stereo in doubt; 10b) [listing 2 of 2 here]", "values": [{"measurement": "Hill coefficient", "setting": "[1]", "result": 0.88}, {"measurement": "Hill coefficient", "setting": "[3]", "result": 0.9}]}
{"molecule": "C1=CC2CCC1C(c1c[nH]c3ccccc13)C2N1CCCC1", "note": "(stereo in doubt; 12a) [listing 1 of 2 here]", "values": [{"measurement": "IC50", "setting": "[2]", "result": 12, "unit": "µM"}, {"measurement": "Ki", "setting": "[4]", "result": 14, "unit": "µM"}, {"measurement": "Ki", "setting": "[5]", "result": 8.5, "unit": "µM"}, {"measurement": "IC50", "setting": "[6]", "result": 19, "unit": "µM"}]}
{"molecule": "C1=CC2CCC1C(c1c[nH]c3ccccc13)C2N1CCCC1", "note": "(stereo in doubt; 12a) [listing 2 of 2 here]", "values": [{"measurement": "Hill coefficient", "setting": "[1]", "result": 0.95}, {"measurement": "Hill coefficient", "setting": "[3]", "result": 1}]}
{"molecule": "C1=CC2CCC1C(c1c[nH]c3ccccc13)C2N1CCCC1", "note": "(stereo in doubt; 12b) [listing 1 of 2 here]", "values": [{"measurement": "IC50", "setting": "[2]", "result": 47, "unit": "µM"}, {"measurement": "Ki", "setting": "[4]", "result": 17, "unit": "µM"}, {"measurement": "IC50", "setting": "[6]", "result": 24, "unit": "µM"}]}
{"molecule": "C1=CC2CCC1C(c1c[nH]c3ccccc13)C2N1CCCC1", "note": "(stereo in doubt; 12b) [listing 2 of 2 here]", "values": [{"measurement": "Hill coefficient", "setting": "[1]", "result": 0.61}, {"measurement": "Hill coefficient", "setting": "[3]", "result": 0.9}]}
{"molecule": "C1=CC2CCC1C(c1c[nH]c3ccccc13)C2N1CCCCC1", "note": "(stereo in doubt; 13a) [listing 1 of 2 here]", "values": [{"measurement": "IC50", "setting": "[2]", "result": 18, "unit": "µM"}, {"measurement": "Ki", "setting": "[4]", "result": 8, "unit": "µM"}, {"measurement": "Ki", "setting": "[5]", "result": 13.5, "unit": "µM"}, {"measurement": "IC50", "setting": "[6]", "result": 10, "unit": "µM"}]}
{"molecule": "C1=CC2CCC1C(c1c[nH]c3ccccc13)C2N1CCCCC1", "note": "(stereo in doubt; 13a) [listing 2 of 2 here]", "values": [{"measurement": "Hill coefficient", "setting": "[1]", "result": 0.93}, {"measurement": "Hill coefficient", "setting": "[3]", "result": 1}]}
{"molecule": "C1=CC2CCC1C(c1c[nH]c3ccccc13)C2N1CCCCC1", "note": "(stereo in doubt; 13b) [listing 1 of 2 here]", "values": [{"measurement": "IC50", "setting": "[2]", "result": 89, "unit": "µM"}, {"measurement": "Ki", "setting": "[4]", "result": 9, "unit": "µM"}, {"measurement": "IC50", "setting": "[6]", "result": 13, "unit": "µM"}]}
{"molecule": "C1=CC2CCC1C(c1c[nH]c3ccccc13)C2N1CCCCC1", "note": "(stereo in doubt; 13b) [listing 2 of 2 here]", "values": [{"measurement": "Hill coefficient", "setting": "[1]", "result": 0.69}, {"measurement": "Hill coefficient", "setting": "[3]", "result": 0.9}]}
{"molecule": "NCCc1c[nH]c2ccc(O)cc12", "note": "[SEROTONIN]", "values": [{"measurement": "Hill coefficient", "setting": "[8]", "result": 0.75}, {"measurement": "Hill coefficient", "setting": "[9]", "result": 0.85}]}
